Data taken from ChEMBL document CHEMBL1157787, “Design, synthesis and evaluation of progesterone-adenine hybrids as bivalent inhibitors of P-glycoprotein-mediated multidrug efflux” (Bioorg Med Chem Lett, 2010).

Tests used:
K562 = test: Cytotoxicity against human K562 cells expressing very low P-glycoprotein at 10 uM after 24 hrs relative to control
[1] = molecular target: T1, ATP-dependent translocase ABCB1 (Homo sapiens, UniProt P08183); test: Inhibition of P-glycoprotein-mediated daunorubicin efflux in K562/R7 human leukemic cells overexpressing P-glycoprotein assessed as intracellular accumulation of daunorubicin at 10 uM after 1 hr by flow cytometry relative to progesterone; format: cell-based; set-up: scale not given: the % may be the effect or the level left
T1 sequence (P08183 whole entry): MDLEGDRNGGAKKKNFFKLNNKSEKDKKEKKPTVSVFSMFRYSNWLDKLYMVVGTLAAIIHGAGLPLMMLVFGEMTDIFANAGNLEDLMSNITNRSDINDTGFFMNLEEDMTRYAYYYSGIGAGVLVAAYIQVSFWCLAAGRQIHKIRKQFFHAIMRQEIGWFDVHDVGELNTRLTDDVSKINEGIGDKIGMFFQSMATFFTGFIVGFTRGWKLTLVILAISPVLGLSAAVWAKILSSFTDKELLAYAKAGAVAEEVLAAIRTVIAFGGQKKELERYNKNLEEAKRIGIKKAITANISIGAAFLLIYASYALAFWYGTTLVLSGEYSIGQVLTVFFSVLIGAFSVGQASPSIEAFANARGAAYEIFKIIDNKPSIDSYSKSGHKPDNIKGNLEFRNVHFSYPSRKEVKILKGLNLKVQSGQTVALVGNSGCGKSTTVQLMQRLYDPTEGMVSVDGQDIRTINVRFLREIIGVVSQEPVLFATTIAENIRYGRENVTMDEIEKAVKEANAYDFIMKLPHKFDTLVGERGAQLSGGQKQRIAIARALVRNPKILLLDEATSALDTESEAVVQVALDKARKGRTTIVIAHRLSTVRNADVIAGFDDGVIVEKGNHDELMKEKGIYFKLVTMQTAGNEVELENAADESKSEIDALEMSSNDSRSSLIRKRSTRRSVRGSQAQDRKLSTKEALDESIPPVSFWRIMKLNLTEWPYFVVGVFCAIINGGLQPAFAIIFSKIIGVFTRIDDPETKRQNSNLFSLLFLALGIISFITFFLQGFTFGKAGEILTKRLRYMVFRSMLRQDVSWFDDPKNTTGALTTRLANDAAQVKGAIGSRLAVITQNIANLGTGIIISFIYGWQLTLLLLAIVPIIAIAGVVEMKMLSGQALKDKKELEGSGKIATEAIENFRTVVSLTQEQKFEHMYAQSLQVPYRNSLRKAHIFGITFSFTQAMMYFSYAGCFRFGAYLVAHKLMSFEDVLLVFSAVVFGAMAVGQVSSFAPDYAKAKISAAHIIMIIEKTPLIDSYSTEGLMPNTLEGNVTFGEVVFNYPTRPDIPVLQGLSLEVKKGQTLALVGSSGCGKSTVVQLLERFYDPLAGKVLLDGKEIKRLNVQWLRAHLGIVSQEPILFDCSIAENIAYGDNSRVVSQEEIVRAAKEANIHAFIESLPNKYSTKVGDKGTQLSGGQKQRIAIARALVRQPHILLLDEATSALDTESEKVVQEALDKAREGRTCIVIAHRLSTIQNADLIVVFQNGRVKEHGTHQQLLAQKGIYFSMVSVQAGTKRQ
Procedure, shortened: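 Pgp-overexpressing resistant K562/R7 human leukemic cells; intracellular daunorubicin (1 μM) accumulation measured with compound at 10 μM. Accumulation with progesterone (10 μM) was set as 100%, and compound values were expressed as percent of that, with standard deviation.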

[2] = molecular target: T1, ATP-dependent translocase ABCB1; test: Inhibition of P-glycoprotein-mediated daunorubicin efflux in K562/R7 human leukemic cells overexpressing P-glycoprotein assessed as intracellular accumulation of daunorubicin at 10 uM after 1 hr by flow cytometry; format: cell-based; set-up: scale not given: the % may be the effect or the level left
Procedure, shortened: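 K562/R7 human leukemic cells overexpressing Pgp; intracellular daunorubicin (1 μM) accumulation measured with test compounds at 10 μM. Progesterone (10 μM) served as positive control; accumulation with progesterone set as 100%, values expressed as percent of progesterone accumulation; standard deviation reported.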

Structure (SMILES)	Activity (K562)	Activity [1]	Activity [2]
C[C@]12CC[C@H]3[C@@H](CCC4=CC(=O)CC[C@@]43C)[C@@H]1CC[C@@H]2C(=O)NC/C=C/Cn1cnc2c(N)ncnc21	80%	72.2%	–
C[C@]12CC[C@H]3[C@@H](CCC4=CC(=O)CC[C@@]43C)[C@@H]1CC[C@@H]2C(=O)NC/C=C\Cn1cnc2c(N)ncnc21	80%	86.2%	–
C[C@]12CC[C@H]3[C@@H](CCC4=CC(=O)CC[C@@]43C)[C@@H]1CC[C@@H]2C(=O)NCCCCn1cnc2c(N)ncnc21	80%	78%	–
C[C@]12CC[C@H]3[C@@H](CCC4=CC(=O)CC[C@@]43C)[C@@H]1CC[C@@H]2C(=O)NCCCCCCn1cnc2c(N)ncnc21	80%	110.9%	–
C[C@]12CC[C@H]3[C@@H](CCC4=CC(=O)CC[C@@]43C)[C@@H]1CC[C@@H]2C(=O)NC[C@H]1CC[C@H](Cn2cnc3c(N)ncnc32)CC1	80%	98.9%	–
C[C@]12CC[C@H]3[C@@H](CCC4=CC(=O)CC[C@@]43C)[C@@H]1CC[C@@H]2C(=O)NCc1ccc(Cn2cnc3c(N)ncnc32)cc1	80%	98.1%	–
C[C@]12CC[C@H]3[C@@H](CCC4=CC(=O)CC[C@@]43C)[C@@H]1CC[C@@H]2C(=O)NCC#CCn1cnc2c(N)ncnc21	80%	61.2%	–
CC(=O)[C@H]1CC[C@H]2[C@@H]3CCC4=CC(=O)CC[C@]4(C)[C@H]3CC[C@]12C [PROGESTERONE]	–	–	25%
